HKDC1 inhibitor = HKDC1 hexokinase inhibitors, primary screen, biochemical, fluorescence, uHTS; Q2TB90; recombinant HKDC1, G6PDH/diaphorase resazurin coupled fluorescence; inhibition, % at 20 µM; 340,000 compounds, 0.16% hits; AID 493160, 2011;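 active = inhibition above about 35% when tested at 20 µM, limit read from the data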;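 note: plate controls were DMSO wells with enzyme for no effect and DMSO wells lacking enzyme for full effect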
Target sequence (Q2TB90 whole entry, looked up): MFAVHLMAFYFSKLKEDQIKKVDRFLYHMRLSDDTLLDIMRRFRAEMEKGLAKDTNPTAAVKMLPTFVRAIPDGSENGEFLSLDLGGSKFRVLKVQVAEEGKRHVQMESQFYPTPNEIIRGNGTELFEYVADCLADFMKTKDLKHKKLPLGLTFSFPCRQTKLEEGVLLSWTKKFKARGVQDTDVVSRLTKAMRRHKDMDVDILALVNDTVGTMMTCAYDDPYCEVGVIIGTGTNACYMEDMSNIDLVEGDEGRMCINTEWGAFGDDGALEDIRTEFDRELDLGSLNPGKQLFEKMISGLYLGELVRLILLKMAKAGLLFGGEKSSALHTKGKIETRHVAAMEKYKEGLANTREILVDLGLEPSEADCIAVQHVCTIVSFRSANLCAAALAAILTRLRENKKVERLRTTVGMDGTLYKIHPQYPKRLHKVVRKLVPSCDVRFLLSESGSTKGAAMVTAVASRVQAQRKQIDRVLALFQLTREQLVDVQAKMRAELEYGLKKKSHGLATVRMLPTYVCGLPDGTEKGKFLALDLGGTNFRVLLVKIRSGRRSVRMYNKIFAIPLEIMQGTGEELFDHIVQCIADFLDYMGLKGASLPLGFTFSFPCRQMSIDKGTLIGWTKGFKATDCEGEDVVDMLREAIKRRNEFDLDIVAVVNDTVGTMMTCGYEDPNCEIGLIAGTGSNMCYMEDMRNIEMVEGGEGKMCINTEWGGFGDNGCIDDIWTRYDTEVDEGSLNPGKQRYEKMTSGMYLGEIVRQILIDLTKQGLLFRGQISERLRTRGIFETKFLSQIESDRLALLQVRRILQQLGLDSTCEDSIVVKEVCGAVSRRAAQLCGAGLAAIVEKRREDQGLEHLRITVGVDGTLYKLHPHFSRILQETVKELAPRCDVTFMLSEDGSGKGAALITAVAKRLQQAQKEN
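Test system: Recombinant HKDC1 (HK5) hexokinase enzyme, produced in-house | Input: HKDC1 at 5 µg/mL | Buffer or medium: Tris pH 8.0 buffer with MgCl2, Tween-20, BSA, BME | Schedule: 90 min reaction incubation at room temperature, dark | Technique: Resazurin-to-resorufin fluorescence via G6PDH and diaphorase coupling, 525/613 nm | Controls: DMSO wells with and without enzyme mix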
PfGluPho inh = PfG6PD enzyme inhibitors, primary screen, biochemical, fluorescence intensity, uHTS; inhibition, % at 20 µM; 350,000 compounds, 0.78% hits; AID 504690, 2011; glucose-6-phosphate dehydrogenase-6-phosphogluconolactonase (Plasmodium falciparum 3D7); PfGluPho enzyme, NADPH resazurin-diaphorase fluorescence;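 active = inhibition reaching at least a set limit at 20 µM in the primary screen, cut at about 59% in these data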;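 note: 0% = DMSO wells with substrate and 100% = DMSO wells lacking glucose-6-phosphate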
Diaph act CS = compounds boosting diaphorase resazurin reduction – biochemical, uHTS, resorufin fluorescence, counter-screen for diaphorase-coupled primary assays, primary screen; activation factor at 20 µM; 190,000 compounds, 0.005% hits; Diaphorase/resazurin coupled assay, 16 min; hits give high values; 1 = vehicle wells, 0 = NADH-free wells; AID 1229, 2008;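 active = diaphorase activity raised at least twofold by the compound at 20 µM; inactive = activation factor below 2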
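Material: Clostridium kluyveri diaphorase, purified enzyme; Quantity: enzyme 0.07 U/mL final; Medium: HEPES pH 7.4 buffer with MgCl2 and Tween 20; Dosing: single compound dose of 20 µM, 1% DMSO final; Schedule: 16 min reaction at room temperature; Measured by: red resorufin fluorescence at 544/590 nm excitation/emission.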
Diaph inh CS = diaphorase inhibitors and chemical oxidizers, primary screen, counter-screen for diaphorase-coupled primary assays, biochemical, uHTS, resorufin fluorescence | inhibition, % at 20 µM | 190,000 compounds, 0.69% hits | diaphorase resazurin-to-resorufin fluorescence, NADH, 16 min; bacterial (C. kluyveri) enzyme, not human;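 active = primary screen inhibition at 20 µM above a set limit, cut at about 50% in these data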;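 note: plate controls were DMSO with full reaction for no effect and wells lacking NADH for full effect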
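Test system: diaphorase enzyme from Clostridium kluyveri; amount: diaphorase at 0.14 U/mL in enzyme working solution; detection: fluorescence of resorufin formed from resazurin, Ex 544/Em 590 nm; times: reaction incubation of 16 min at room temperature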
G6PDH CS = L. mesenteroides G6PDH inhibitors, counter-screen for G6PDH-coupled screening assays, biochemical, Leuconostoc mesenteroides enzyme. glucose-6-phosphate dehydrogenase [Leuconostoc mesenteroides]. Purified L. mesenteroides G6PDH, diaphorase/resazurin coupled fluorescence, 45 min. inhibition, % at 5 µM. 200,000 compounds, 0.12% hits; in the data active = inhibition above about 50%
Tb hexokinase = Trypanosoma brucei hexokinase 1 inhibitors, primary screen, biochemical, G6PDH-coupled NADH absorbance, MLSCN library | hexokinase 1 [Trypanosoma brucei] | recombinant TbHK1, G6PDH-coupled NADH A340 | inhibition, % at 10 µM | 220,000 compounds, 0.11% hits | AID 1430, 2008;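 active = inhibition of 50% or more in the single-dose primary screen; inactive = inhibition below 50%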
* marks the source's active call; other numbers are inactive results. Sampled rows, rich in hits. Any-hit rate of the full collection: about 1.3%.

For O=C1CC(=O)N(Cc2ccco2)C(=S)N1 the results were HKDC1 inhibitor 17, PfGluPho inh -4, Diaph act CS 0.3, Diaph inh CS 68*, G6PDH CS 4 and Tb hexokinase 26.
O=c1cc(Cn2ccnc2)c2cc(O)ccc2o1 was read as HKDC1 inhibitor 2 and PfGluPho inh -15.
Screening O=C1Nc2cc(C(=O)NCCN3CCCCCC3)ccc2S/C1=C\c1ccccc1 returned HKDC1 inhibitor 3 and PfGluPho inh 89*.
Cc1cc(N=Cc2c(O)ccc3cc(Br)ccc23)no1 was read as HKDC1 inhibitor 24, PfGluPho inh 9, Diaph act CS 0.4, Diaph inh CS 64*, G6PDH CS 23 and Tb hexokinase -1.
For CCOC(=O)c1ccccc1NS(=O)(=O)c1ccc(OCC)cc1 the results were HKDC1 inhibitor 14, PfGluPho inh 17, Diaph act CS 1, Diaph inh CS 1, G6PDH CS 1 and Tb hexokinase 1.
`CC(C)N1CC=C2C(C#N)=C(N)C(C#N)(C#N)[C@H](c3ccoc3)[C@H]2C1` gave Diaph act CS 0.4, Diaph inh CS 62*, G6PDH CS 15 and Tb hexokinase -8.
For Cc1cc(NCC(c2ccccc2)c2ccccc2)n2ncnc2n1 the results were HKDC1 inhibitor 3, PfGluPho inh -2, Diaph act CS 1, Diaph inh CS 4, G6PDH CS 14 and Tb hexokinase 1.
For CCOC(=O)[C@H]1[C@H]2COc3ccc(C)cc3[C@@H]2N2C(=O)CN(CC3CCCO3)C(=O)[C@@]12C (stereo not given in full) the results were HKDC1 inhibitor 3 and PfGluPho inh -3.
`Cc1cccc2cc(C(c3nnnn3CC3CCCO3)N3CCc4ccccc4C3)c(=O)[nH]c12` (stereo not given) gave HKDC1 inhibitor 22, PfGluPho inh 8, Diaph act CS 0.4, Diaph inh CS 55*, G6PDH CS 22 and Tb hexokinase -19.
For CCn1c2ccccc2c2nc3cc(C(=O)O)ccc3nc21 the results were HKDC1 inhibitor 0, PfGluPho inh -8, Diaph act CS 0.4, Diaph inh CS 60*, G6PDH CS 16 and Tb hexokinase -20.
Screening O=C1S/C(=C/c2ccc(N3CCOCC3)o2)C(=O)N1Cc1c(F)cccc1Cl returned HKDC1 inhibitor 10, PfGluPho inh 48, Diaph act CS 0.8, Diaph inh CS 20, G6PDH CS 8 and Tb hexokinase -9.
Cc1ccc(S(=O)(=O)NN=Cc2c(O)ccc3ccccc23)cc1 was read as PfGluPho inh -17.
For COc1c(C)cccc1C(=O)NC(=S)Nc1cccc2nsnc12 the results were HKDC1 inhibitor 13, PfGluPho inh 20, Diaph act CS 0.3, Diaph inh CS 66*, G6PDH CS 10 and Tb hexokinase -3.
`COC(=O)c1cc(O)c(O)c(O)c1` gave HKDC1 inhibitor -5, PfGluPho inh 17, Diaph act CS 0.5, Diaph inh CS 50*, G6PDH CS 22 and Tb hexokinase 0.
Screening COc1cccc2cc(C(=O)NCc3ccc(Cl)cc3)c(=O)oc12 returned HKDC1 inhibitor -3 and PfGluPho inh -41.
`CCOc1ccc(S(=O)(=O)N2CCCCC2)cc1NC(=O)Cc1cccc(C(F)(F)F)c1` gave HKDC1 inhibitor -2 and PfGluPho inh 7.
Screening O=C(NCc1ccco1)c1sc(=S)n2c1[nH]c(=O)c1ccccc12 returned HKDC1 inhibitor 28, PfGluPho inh 27, Diaph act CS 0.3, Diaph inh CS 67*, G6PDH CS 6 and Tb hexokinase -11.
O=C(COC(=O)CCc1ccccc1)NC12CC3CC(CC(C3)C1)C2 was read as HKDC1 inhibitor -1, PfGluPho inh 0, Diaph act CS 0.3, Diaph inh CS 71*, G6PDH CS 3 and Tb hexokinase 6.
For CN1C(c2ccccc2)=NO[C@]1(C)c1ccccc1 the results were HKDC1 inhibitor 0 and PfGluPho inh -1.
Cc1cc(S(=O)(=O)N2CCC3(CC2)OCCO3)c(C)cc1Cl was read as HKDC1 inhibitor -5 and PfGluPho inh -5.
For COc1cccc2c(=O)c3cccc(N)c3[nH]c12 the results were HKDC1 inhibitor 9, PfGluPho inh 11, Diaph act CS 0.1, Diaph inh CS 86*, G6PDH CS 28 and Tb hexokinase -9.
For COc1ccc(C(=O)Nc2ccc(O)c3ccccc23)cc1 the results were HKDC1 inhibitor 16 and PfGluPho inh 30.
COc1ccc(OC[C@@H](O)CNC(=O)c2cccc3c2C(=O)c2ccc(Cl)cc2S3(=O)=O)cc1 was read as HKDC1 inhibitor 5 and PfGluPho inh -4.
For COC(=O)c1cc(=O)nc2sc(-c3ccc(F)cc3)nn12 the results were HKDC1 inhibitor -13, PfGluPho inh 59*, Diaph act CS 0.9, Diaph inh CS 13, G6PDH CS 4 and Tb hexokinase -2.
O=C1C=CC(=Nc2cccc3c2C(=O)c2ccccc2-3)O1 was read as HKDC1 inhibitor 17 and PfGluPho inh -13.
`Cc1ccc(/C=N/Nc2cc(C)nc(N3CCOCC3)n2)cc1` gave HKDC1 inhibitor 4, PfGluPho inh 11 and Tb hexokinase -64.
Screening OCc1nc2ccccc2n1Cc1ccc(Cl)cc1 returned HKDC1 inhibitor 2 and PfGluPho inh -20.

Screens from PubChem.
